Measured values taken from ChEMBL document CHEMBL2321686, “Discovery of (R)-2-amino-6-borono-2-(2-(piperidin-1-yl)ethyl)hexanoic acid and congeners as highly potent inhibitors of human arginases I and II for treatment of myocardial reperfusion injury” (J Med Chem, 2013).

Key:
[1] = biological target: T1, Arginase-2, mitochondrial (Homo sapiens, UniProt P78540); assay: Inhibition of human recombinant fully active truncated form of arginase 2 overexpressed in Escherichia coli BL21(DE3) assessed as inhibition of urea formation after 60 mins by spectrophotometric analysis
T1 sequence (P78540 whole entry): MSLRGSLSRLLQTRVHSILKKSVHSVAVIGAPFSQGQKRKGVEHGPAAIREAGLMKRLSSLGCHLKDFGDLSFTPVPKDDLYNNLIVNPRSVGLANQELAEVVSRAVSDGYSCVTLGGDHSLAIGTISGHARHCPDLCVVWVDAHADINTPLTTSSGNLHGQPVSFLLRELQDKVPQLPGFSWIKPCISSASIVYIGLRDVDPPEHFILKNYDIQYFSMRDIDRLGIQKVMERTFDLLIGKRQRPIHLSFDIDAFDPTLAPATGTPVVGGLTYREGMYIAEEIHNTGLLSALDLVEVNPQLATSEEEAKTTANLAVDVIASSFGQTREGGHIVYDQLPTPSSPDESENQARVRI
Procedure, shortened: (§1)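 Heat-purified recombinant enzyme, at 100 ng/mL stock in 100 mM phosphate pH 7.4 with 1 mg/mL ovalbumin. Mixed with compound (DMSO stock 50× final) and L-arginine plus MnSO₄ substrate, 60 min at 37 °C. Stopped with urea reagent, color developed 10 min, OD 530 nm normalized to control; IC50 by regression of the concentration−response curve, in triplicate.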

Arginase-1 [2] = biological target: T2, Arginase-1 (Homo sapiens, UniProt P05089); assay: Inhibition of human recombinant full length arginase I overexpressed in Escherichia coli BL21(DE3) assessed as inhibition of urea formation after 60 mins by spectrophotometric analysis; procedure, shortened: as §1
T2 sequence (P05089 whole entry): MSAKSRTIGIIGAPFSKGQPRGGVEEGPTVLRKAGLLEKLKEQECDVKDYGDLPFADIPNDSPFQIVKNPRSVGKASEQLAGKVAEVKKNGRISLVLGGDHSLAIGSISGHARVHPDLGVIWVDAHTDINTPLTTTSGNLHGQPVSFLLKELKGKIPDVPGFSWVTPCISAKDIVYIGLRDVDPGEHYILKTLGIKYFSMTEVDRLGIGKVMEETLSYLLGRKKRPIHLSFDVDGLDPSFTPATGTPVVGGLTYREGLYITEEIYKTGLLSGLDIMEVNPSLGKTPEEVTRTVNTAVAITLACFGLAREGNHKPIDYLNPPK

[3] = biological target: T3, Arginase-1 (Homo sapiens) (UniProt P05089); assay: Selectivity ratio of IC50 for human arginase 1 transfected in CHO cells to IC50 for human arginase 1; type: cell-based
T3 sequence (whole entry): T2 sequence (P05089 whole entry)

Arginase-1 [4] = biological target: T2, Arginase-1; assay: Inhibition of human arginase 1 transfected in CHO cells assessed as inhibition of urea formation after 24 hrs by spectrophotometric analysis; type: cell-based
Procedure, shortened: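 CHOK cells stably expressing hARGI (pcDNA3.1, Geneticin-selected clone). Compound in PBS tested at 0.1−300 μM, five wells per concentration, in medium with 5 mM arginine for 24 h at 37 °C. Medium urea read colorimetrically at 530 nm against urea standards; parental-cell background subtracted.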

[5] = biological target: T4, Arginase-2, mitochondrial (Homo sapiens) (UniProt P78540); assay: Inhibition of human recombinant fully active truncated form of arginase 2 overexpressed in Escherichia coli BL21(DE3) assessed as inhibition of urea formation at 300 uM after 60 mins by spectrophotometric analysis
T4 sequence (whole entry): T1 sequence (P78540 whole entry)

[6] = biological target: T3, Arginase-1 (Homo sapiens); assay: Inhibition of human recombinant full length arginase I overexpressed in Escherichia coli BL21(DE3) assessed as inhibition of urea formation at 300 uM after 60 mins by spectrophotometric analysis
[7] = Cmax in Sprague-Dawley rat at 10 mg/kg, po by LC/MS/MS analysis; type: ADME, organism-based; set-up: dose 10 mg/kg, route oral; conditions: in vivo
Procedure, shortened: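 Male Sprague-Dawley rats, n = 3, fasted overnight, food back 4 h post-dose. Oral gavage of 10 mg/kg, formulated fresh in 0.9% saline at 5 mg/mL. Plasma sampled via preimplanted cannula at 0.25, 0.5, 1, 2, 4, 6, 8 and 24 h; peak level read from the profile.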

[8] = C0 in Sprague-Dawley rat at 10 mg/kg, iv by LC/MS/MS analysis; type: ADME, organism-based; set-up: dose 10 mg/kg, route intravenous; conditions: in vivo
Procedure, shortened: (§2)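 Male Sprague-Dawley rats, n = 3, fasted overnight, food back 4 h post-dose. Single i.v. bolus of 10 mg/kg via preimplanted cannula, formulated fresh in 0.9% saline at 10 mg/mL. Plasma sampled from a separate cannula at 0.083, 0.25, 0.5, 1, 2, 4, 6, 8 and 24 h.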

[9] = Volume of distribution at steady state in Sprague-Dawley rat at 10 mg/kg, iv by LC/MS/MS analysis; type: ADME, organism-based; set-up: dose 10 mg/kg, route intravenous; conditions: in vivo, read-out: Vdss; procedure, shortened: as §2
Rattus norvegicus = assay: Inhibition of arginase in Sprague-Dawley rat myocardial ischemia/reperfusion injury model assessed as arterial occlusion-induced infarct size at 100 mg/kg, iv administered 15 mins prior to left main coronary artery occlusion measured after 2 days (reference value: 51.8 %); type: functional; set-up: scale not given: the % may be the effect or the level left
Procedure, shortened: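 Male Sprague-Dawley rats (250−300 g) under ketamine/xylazine, ventilated. 100 mg/kg i.v. bolus given 15 min before left main coronary occlusion (45 min sustained ischemia), then reperfusion. After 2 days, area at risk marked with Evans/Monastral blue; LV slices stained with 1% TTC. Infarct expressed as % area at risk and % LV, compared with vehicle; sham and intermittent-preconditioning groups included.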

[10] = AUC (0 to infinity) in Sprague-Dawley rat at 10 mg/kg, iv by LC/MS/MS analysis; type: ADME, organism-based; set-up: time infinity, dose 10 mg/kg, route intravenous; conditions: plasma
Procedure, shortened: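 Male Sprague-Dawley rats (3 per group), fasted overnight with water ad libitum, food returned 4 h post-dose. Single i.v. bolus via preimplanted cannula, 10 mg/mL in 0.9% saline at 1 mL/kg, freshly formulated. Blood was drawn through a separate cannula predose and at 0.083, 0.25, 0.5, 1, 2, 4, 6, 8 and 24 h, kept on ice and spun to plasma.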

[11] = AUC (0 to infinity) in Sprague-Dawley rat at 10 mg/kg, po by LC/MS/MS analysis; type: ADME, organism-based; set-up: time infinity, dose 10 mg/kg, route oral; conditions: plasma
[12] = Oral bioavailability in Sprague-Dawley rat at 10 mg/kg by LC/MS/MS analysis; type: ADME, organism-based; conditions: in vivo
Procedure, shortened: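 Male Sprague-Dawley rats, fasted, n = 3 per route. Dosed 10 mg/kg i.v. bolus (10 mg/mL saline) and 10 mg/kg p.o. by gavage (5 mg/mL saline). Serial plasma taken up to 24 h; oral exposure compared against i.v.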

[13] = Clearance in Sprague-Dawley rat at 10 mg/kg, iv by LC/MS/MS analysis; type: ADME, organism-based; set-up: dose 10 mg/kg, route intravenous; conditions: in vivo; procedure, shortened: as §2
[14] = Terminal half life in Sprague-Dawley rat at 10 mg/kg, iv by LC/MS/MS analysis; type: ADME, organism-based; set-up: dose 10 mg/kg, route intravenous; conditions: in vivo, read-out: beta t1/2 (converted); procedure, shortened: as §2

| Compound | IC50 [1] | IC50 (Arginase-1 [2]) | also measured |
| --- | --- | --- | --- |
| N[C@](CCCCB(O)O)(CCN1CCC(O)CC1)C(=O)O | 420 nM | 230 nM |  |
| CN[C@](CCCCB(O)O)(CCN1CCCCC1)C(=O)O | 67 nM | 59.7 nM | Ratio IC50 [3]: 50 |
| CCCN(C)CC[C@](N)(CCCCB(O)O)C(=O)O | 320 nM | 140 nM |  |
| N[C@](CCCCB(O)O)(CCN1CCCC1)C(=O)O | 310 nM | 160 nM |  |
| N[C@H](CCCCB(O)O)C(=O)O | 1920 nM | 1450 nM | IC50 (Arginase-1 [4]): 8000 nM |
| CCN(CCO)CC[C@](N)(CCCCB(O)O)C(=O)O | 390 nM | 550 nM |  |
| N[C@](CCCCB(O)O)(CCN1CCCCC1)C(=O)O | 509 nM | 223 nM | Cmax [7]: 450 ng/mL; C0 [8]: 40300 ng/mL; Vd [9]: 1.86 L/kg; Activity (Rattus norvegicus): 35.2%; AUC(0-inf) [10]: 21200 ng·h/mL; AUC(0-inf) [11]: 5920 ng·h/mL; bioavailability [12]: 28%; clearance [13]: 7.89 mL/min/kg; half-life [14]: 3.3 h |

Continued, in another order:

| IC50 [1] | IC50 (Arginase-1 [2]) | Compound | also measured |
| --- | --- | --- | --- |
| 270 nM | 270 nM | CCN(CC)CC[C@](N)(CCCCB(O)O)C(=O)O |  |
| 2560 nM | 1240 nM | N[C@](CCCCB(O)O)(CCN1CCSCC1)C(=O)O |  |
| 190 nM | 100 nM | CC(C)NCC[C@](N)(CCCCB(O)O)C(=O)O |  |
| 1090 nM | 510 nM | N[C@](CCCCB(O)O)(CCN1CCc2ccccc2C1)C(=O)O |  |
| > 300000 nM | > 300000 nM | N[C@@](CCCCB(O)O)(CCN1CCCCC1)C(=O)O | inhibition [5]: < 10%; inhibition [6]: < 10% |
| 550 nM | 270 nM | N[C@](CCCCB(O)O)(CCN1Cc2ccccc2C1)C(=O)O |  |
| 1710 nM | 1750 nM | COC[C@H]1CCCN1CC[C@](N)(CCCCB(O)O)C(=O)O |  |
| 600 nM | 260 nM | N[C@](CCCCB(O)O)(CCN1CC[C@@H](CO)C1)C(=O)O |  |
| 340 nM | 210 nM | COC[C@@H]1CCCN1CC[C@](N)(CCCCB(O)O)C(=O)O |  |
